This note sets out measurements from ChEMBL document CHEMBL4152304, “Design, synthesis and anticancer activity of fluorocyclopentenyl-purines and - pyrimidines” (Eur J Med Chem, 2018).

Where only a bound is given, the exact number is not on record here.

As a reminder, the IC50 is the concentration at which inhibition is half-maximal.

Common to all, as to format: functional, cell-based
Test [1] has as its system SK-HEP1. Put plainly: Cytotoxicity against human SKHEP1 cells assessed as decrease in cell viability after 72 hrs by SRB assay. Particulars: SK-HEP1, 72 h. An outline of the steps:
(§1)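 Maintained in DMEM with 10% FBS and penicillin/streptomycin/amphotericin B at 37 °C in humidified 5% CO2; cell lines from the Korean Cell Line Bank. Plated at 5 × 10^4 cells/mL and treated with various concentrations for 72 h. Then 10% TCA fixation, 0.4% SRB staining in 1% acetic acid, solubilisation in 10 mM Tris pH 10.0 and absorbance at 515 nm. Viability is versus vehicle control; IC50 from nonlinear regression.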
(In general: Sulforhodamine B stains cellular protein and so reports cell mass.)

The test system of test [2] is MDA-MB-231. Nature of the test: Cytotoxicity against human MDA-MB-231 cells assessed as decrease in cell viability after 72 hrs by SRB assay. Particulars: MDA-MB-231, 72 h. An outline of the steps:
as §1

For test [3], the system named is HCT-116. Put plainly: Cytotoxicity against human HCT116 cells assessed as decrease in cell viability after 72 hrs by SRB assay. Particulars: HCT-116, 72 h. The gist of the method: (§2)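 Cells from the Korean Cell Line Bank were grown in RPMI 1640 with 10% FBS and penicillin/streptomycin/amphotericin B at 37 °C under 5% CO2. They were seeded at 5 × 10^4 cells/mL and exposed to a range of compound concentrations for 72 h. Cells were fixed in 10% TCA and stained with 0.4% SRB in 1% acetic acid. Dye was dissolved in 10 mM Tris (pH 10.0) and read at A515. Viability is relative to vehicle; IC50 by nonlinear regression.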

For test [4], the system named is A549. Nature of the test: Cytotoxicity against human A549 cells assessed as decrease in cell viability after 72 hrs by SRB assay. The note with it: A549, 72 h. The gist of the method:
as §2

Test [5] concerns SNU-638. Put plainly: Cytotoxicity against human SNU638 cells assessed as decrease in cell viability after 72 hrs by SRB assay. The note with it: SNU-638, 72 h. An outline of the steps:
as §2

Test [6] concerns PC-3. Put plainly: Cytotoxicity against human PC3 cells assessed as decrease in cell viability after 72 hrs by SRB assay. The note with it: PC-3, 72 h. The gist of the method: as §2

Consider `OCC1=C(F)[C@@H](n2cnc3c(NC4CC4)ncnc32)[C@H](O)[C@@H]1O`, for which the IC50 in test [1], in test [2], in test [3], in test [4], in test [5] and in test [6] was more than 100 µM in each case.

For the compound `Nc1nc(=O)n([C@@H]2C(F)=C(CO)[C@@H](O)[C@H]2O)cc1F`, the IC50 in test [1], in test [2], in test [3], in test [4], in test [5] and in test [6] was more than 100 µM in each case.

On to `Nc1nc(O)c2ncn([C@@H]3C(F)=C(CO)[C@@H](O)[C@H]3O)c2n1`, for which the IC50 in test [1], in test [2], in test [3], in test [4], in test [5] and in test [6] was more than 100 µM throughout.

With `Nc1nc(=O)n([C@@H]2C(F)=C(CO)[C@@H](O)[C@H]2O)cc1Br`, the IC50 in test [1], in test [2], in test [3], in test [4], in test [5] and in test [6] was more than 100 µM each time.

Turning to `OCC1=C(F)[C@@H](n2cnc3c(O)ncnc32)[C@H](O)[C@@H]1O`, the IC50 in test [1], in test [2], in test [3], in test [4], in test [5] and in test [6] was more than 100 µM in each case.

In the case of `O=c1nc(O)c(Br)cn1[C@@H]1C(F)=C(CO)[C@@H](O)[C@H]1O`, the IC50 in test [1] was 75 µM; in test [2], 44 µM; in test [3] it was 33.1 µM; in test [4], more than 100 µM; in test [5], 32 µM; in test [6], 32 µM.

Take `O=c1nc(O)c(Cl)cn1[C@@H]1C(F)=C(CO)[C@@H](O)[C@H]1O`: the IC50 in test [1] was more than 100 µM; in test [2], more than 100 µM; in test [3], more than 100 µM; in test [4] it was more than 100 µM; in test [5] it was 86.8 µM; in test [6], 61.9 µM.

In the case of `CC(C)OC(=O)[C@H](C)N[P@](=O)(OCC1=C(F)[C@@H](n2cnc3c(N)ncnc32)[C@H](O)[C@@H]1O)Oc1ccccc1`, the concentration for half-maximal inhibition (IC50) was found to be 24 µM in test [1]; 18.4 µM in test [2]; 4.57 µM in test [3]; 18.6 µM in test [4]; 3.05 µM in test [5]; 10.5 µM in test [6].

As for `Nc1nc(=O)n([C@@H]2C(F)=C(CO)[C@@H](O)[C@H]2O)cc1I`, the IC50 in test [1] is more than 100 µM; in test [2], 79.8 µM; in test [3], 99.8 µM; in test [4], more than 100 µM; in test [5], 83.7 µM; in test [6], 82.9 µM.

On to `Nc1nc(N)c2ncn([C@@H]3C(F)=C(CO)[C@@H](O)[C@H]3O)c2n1`, for which the IC50 is more than 100 µM in test [1]; 22.8 µM in test [2]; 21.9 µM in test [3]; 85.4 µM in test [4]; 32.2 µM in test [5]; more than 100 µM in test [6].

`CNc1ncnc2c1ncn2[C@@H]1C(F)=C(CO)[C@@H](O)[C@H]1O`: the IC50 in test [1] worked out at 2.76 µM; in test [2], 8.05 µM; in test [3], 2.14 µM; in test [4], 2.39 µM; in test [5] it was 2.28 µM; in test [6], 15.3 µM.

For `Nc1nc(=O)n([C@@H]2C(F)=C(CO)[C@@H](O)[C@H]2O)cc1Cl`, the IC50 in test [1], in test [2], in test [3], in test [4], in test [5] and in test [6] was more than 100 µM each time.

On to `O=c1nc(O)c(F)cn1[C@@H]1C(F)=C(CO)[C@@H](O)[C@H]1O`, for which the IC50 is 71.6 µM in test [1]; 67.7 µM in test [2]; 52.3 µM in test [3]; more than 100 µM in test [4]; 27.8 µM in test [5]; 43.7 µM in test [6].

Turning to `O=c1nc(O)c(I)cn1[C@@H]1C(F)=C(CO)[C@@H](O)[C@H]1O`, the concentration for half-maximal inhibition (IC50) is more than 100 µM in test [1]; 55.1 µM in test [2]; 84.5 µM in test [3]; more than 100 µM in test [4]; 70.2 µM in test [5]; 46.4 µM in test [6].

For `Nc1nc(NC2CC2)c2ncn([C@@H]3C(F)=C(CO)[C@@H](O)[C@H]3O)c2n1`, the IC50 in test [1], in test [2], in test [3], in test [4], in test [5] and in test [6] was more than 100 µM each time.

As for `Nc1ccn([C@@H]2O[C@H](CO)[C@@H](O)[C@@H]2O)c(=O)n1` [CYTARABINE], the IC50 in test [1] was determined as 1.8 µM; in test [2] it was 10.5 µM; in test [3], 4.4 µM; in test [4], 1.75 µM; in test [5], 1.08 µM; in test [6], 48.4 µM.

For `Nc1ncnc2c1ncn2[C@@H]1C=C(CO)[C@@H](O)[C@H]1O` [NEOPLANOCIN A], the IC50 came to 2.36 µM in test [1]; 0.86 µM in test [2]; 1.45 µM in test [3]; 2.16 µM in test [4]; 0.82 µM in test [5]; 2.14 µM in test [6].
